Shown are actives, neighbours in structure and some others; about 4.5% of the full set was active somewhere.
CHOP UPR activ – activators of apoptotic CHOP UPR arm, primary screen, cell-based, CHO-CHOP luciferase reporter, luminescence, uHTS; AID 449763, 2010; UPR activation; percent of tunicamycin response over DMSO baseline; activation, % at 10 µM; hit rate 0.34% among 330,000;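 active = at 10 µM dose, activation of 40% or more, normalized to positive control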
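Material: CHO-CHOP cells, stable luciferase reporter of PERK-eIF2a-CHOP signalling; quantity: 500 reporter cells seeded per well; buffer or medium: F12 medium containing 10% fetal bovine serum; compound: one dose, 10 µM in 0.5% DMSO; incubation: 6 h compound treatment, 37 °C; measured by: Steady-Glo luciferase luminescence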
p97 inhibitor – inhibitors of human p97 ATPase, primary screen, biochemical; Transitional endoplasmic reticulum ATPase (Homo sapiens), P55072; recombinant p97 ATPase, Kinase-Glo ATP luminescence, 3 h; inhibition, % at 8 µM; hit rate 0.42% among 220,000; in the data active = inhibition above about 15%
Target sequence (P55072 whole entry, looked up): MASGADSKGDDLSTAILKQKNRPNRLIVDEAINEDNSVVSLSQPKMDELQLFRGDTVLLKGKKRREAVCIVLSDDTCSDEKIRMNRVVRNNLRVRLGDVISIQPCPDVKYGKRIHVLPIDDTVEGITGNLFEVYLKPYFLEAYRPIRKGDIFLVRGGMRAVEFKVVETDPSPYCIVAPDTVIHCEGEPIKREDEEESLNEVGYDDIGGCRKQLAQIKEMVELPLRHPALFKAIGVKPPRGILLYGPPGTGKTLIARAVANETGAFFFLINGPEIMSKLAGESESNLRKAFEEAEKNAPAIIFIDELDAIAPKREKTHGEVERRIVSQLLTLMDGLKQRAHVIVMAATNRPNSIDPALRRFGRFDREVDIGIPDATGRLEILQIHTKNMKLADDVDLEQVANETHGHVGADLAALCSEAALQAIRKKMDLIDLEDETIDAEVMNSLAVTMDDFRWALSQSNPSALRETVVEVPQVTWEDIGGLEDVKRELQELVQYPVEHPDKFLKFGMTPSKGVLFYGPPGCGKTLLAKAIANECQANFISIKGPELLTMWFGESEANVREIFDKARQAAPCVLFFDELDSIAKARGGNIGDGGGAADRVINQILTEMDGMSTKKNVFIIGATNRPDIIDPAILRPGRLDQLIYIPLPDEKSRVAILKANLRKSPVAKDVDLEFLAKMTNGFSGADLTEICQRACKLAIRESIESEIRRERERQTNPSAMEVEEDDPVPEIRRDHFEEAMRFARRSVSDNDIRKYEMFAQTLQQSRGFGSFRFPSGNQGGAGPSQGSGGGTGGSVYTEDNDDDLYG
UPR XBP1 act – activators of adaptive XBP1 UPR arm, primary screen, cell-based, CHO-XBP1 luciferase reporter, luminescence, uHTS | IRE1-XBP1 UPR activation; percent of tunicamycin response, DMSO as zero | activation, % at 20 µM | hit rate 0.33% among 330,000;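 active = versus positive control, 20 µM dose yields 30% or more activation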
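Material: IRE1-XBP1 luciferase reporter CHO line / Quantity: one thousand reporter cells per well / Buffer or medium: F12 with 10% serum / Compound: 20 µM single concentration, DMSO 1% / Times: 6 h treatment, 37 °C / Detection: Steady-Glo luciferase glow luminescence, 10 min after reagent addition / Benchmarks: tunicamycin high, DMSO low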
CHOP inh – inhibitors of CHOP promoter induction, primary screen, cell-based, unfolded protein response, luciferase reporter; CHO-K1 CHOP-promoter luciferase, tunicamycin-induced, 15-18 h; inhibition, % at 10 µM; hit rate 3.8% among 220,000; AID 2732, 2010;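 active = compounds that reduced the stress-induced luciferase reporter signal by more than about 70% of percent inhibition, limit read from the data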
HCV NS3 hel inh – inhibitors of HCV NS3 helicase, primary screen, biochemical, Cy5 molecular beacon fluorescence; Hepatitis C virus NS3 helicase; NS3 helicase DNA unwinding; inhibition, % at 10.9 µM; hit rate 0.56% among 290,000; AID 1800, 2009;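 active = inhibition above the mean of all tested compounds plus 3 SD, set per campaign, cut at about 35% in these data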
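Measured by: Cy5 fluorescence, 0 and 60 min reads / Assay system: NS3 helicase fragment of HCV / Control set: low DMSO, high thioflavine S at 110 µM / Times: 1 h reaction at 25 °C, ATP-initiated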
PfM18AAP inh – PfM18AAP inhibitors, malaria aminopeptidase, primary screen, biochemical, QFRET, recombinant enzyme; inhibition, % at 7.35 µM; hit rate 1.2% among 290,000; H-Glu-NHMec fluorogenic cleavage;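 active = inhibition above the campaign mean inhibition over all tested compounds plus 3 SD, cut at about 28% in these data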
Large screens that a line does not name were inactive; ! = not active in a repeat.

N#CC(c1nc2ccccc2nc1OCCO)S(=O)(=O)c1ccccc1 (stereo unspecified)	none
O=c1c2nncn2c2cc(C(F)(F)F)ccc2n1CCNc1ncc(C(F)(F)F)cc1Cl	CHOP inh 84.9
CCCCn1c(N)c(N(CCOC)C(=O)c2cc(S(=O)(=O)N3CCCCC3)ccc2C)c(=O)[nH]c1=O	none (no result: p97 inhibitor, CHOP inh, HCV NS3 hel inh, PfM18AAP inh)
Cc1cccc(C)c1OCc1nnc(NC(=O)CSc2ccc(Cl)cc2)s1	CHOP inh 83
O=C(CCC1CCCC1)N1CCN(C(=O)COc2ccccc2)CC1	CHOP inh 75
CN1C(=O)CS(=O)c2ccc(C(=O)NCCC3=CCCCC3)cc21 (stereo unspecified)	PfM18AAP inh 30
Cc1ccc(/C=C/c2nc3sc(C(=O)O)c(C)c3c(=O)[nH]2)cc1[N+](=O)[O-]	none (no result: p97 inhibitor, CHOP inh)
COc1ccc(-c2coc3cc4oc(=O)cc(C)c4cc23)cc1F	none
O=C(N/N=C/c1cc(Cl)cc([N+](=O)[O-])c1O)NC12CC3CC(CC(C3)C1)C2	CHOP inh 81
CCn1c(CCCc2ccc(OC)c(C)c2)n[nH]c1=S	PfM18AAP inh 28.7
COc1ccc(NC(=O)NCCCN2CCN(c3cc(C)ccc3C)CC2)cc1	CHOP inh 72
CCOC(=O)C(C)On1c(-c2ccc(Cl)cc2)nc2ccc([N+](=O)[O-])cc21 (stereo unspecified)	CHOP inh 71.8
CCOC(=O)C(Cc1c[nH]c2ccccc12)NC(=O)c1ccccc1Br (stereo unspecified)	none (no result: p97 inhibitor, CHOP inh)
O=c1[nH]c(Cn2nnc(-c3ccccc3)n2)nc2scc(-c3ccccc3)c12	CHOP inh 89
CN(C1CCCCC1)S(=O)(=O)c1ccc(=S)[nH]c1	none (no result: p97 inhibitor, CHOP inh, HCV NS3 hel inh, PfM18AAP inh)
Cc1nc([N+](=O)[O-])cn1CC(=O)c1ccc(F)cc1	none (no result: p97 inhibitor, CHOP inh)
Cc1[nH]c2ccccc2c1/C=C/c1nc2ccccc2c(=O)[nH]1	CHOP inh 76
CCOc1ccc(-n2ccn(CC(=O)NCCc3ccccc3)c(=O)c2=O)cc1	none (no result: p97 inhibitor, CHOP inh, HCV NS3 hel inh, PfM18AAP inh)
O=C(COc1ccccc1)Nc1cccc2nsnc12	CHOP inh 76
NS(=O)(=O)c1ccc(N/N=C/c2ccccc2C(=O)O)c([N+](=O)[O-])c1	none
CN(C)C(=C(C#N)C#N)N1CCN(c2ccc(Cl)cc2)CC1	none
Oc1ccccc1/C=N/NC(=S)NCCc1ccccc1	PfM18AAP inh 29 (no result: CHOP UPR activ, p97 inhibitor, UPR XBP1 act, CHOP inh)
O=C(COc1cccnc1[N+](=O)[O-])c1ccc(Cl)s1	PfM18AAP inh 32
CCOC(=O)c1cc(-c2ccncc2)nc2c1c(C)nn2C	none
Cc1onc(-c2ccccc2Cl)c1C(=O)Nc1nnc(-c2ccc(Cl)cc2Cl)s1	CHOP inh 78
Cc1cccnc1NC(=O)c1c(O)c2cccc3c2n(c1=O)CCC3	CHOP inh 80
O=C(c1ccccc1)c1nn(-c2ccccc2)c(=O)cc1C(F)(F)F	none
O=C(COc1cccc(Br)c1)N/N=C/C(=O)c1ccccc1	CHOP inh 79.7
CCn1c2ccccc2n2c(=O)c(=O)n(CC(=O)Nc3ccc(C(C)C)cc3)nc12	CHOP inh 87
CCCCCn1c(N2CCN(c3cccc(Cl)c3)CC2)nc2c1c(=O)[nH]c(=O)n2C	CHOP inh 87
O=C(CC1NC(=O)NC1=O)Nc1ccc(Cl)cc1 (stereo unspecified)	CHOP inh 75
O=C1OC(c2ccccc2)=C/C1=C/N1CCCCC1	none
C=CCOc1ccccc1CNc1ccccc1C	CHOP inh 70
CCOc1ccc(NC(=S)N2CCN(S(=O)(=O)c3ccc(C)cc3)CC2)cc1	none (no result: p97 inhibitor, CHOP inh)
CCOC(=O)c1cc2occc2n1CC(=O)Nc1ccc(OC)cc1OC	CHOP inh 84.4
O=C1N/C(=N/N=C/c2ccccc2O)SC1Cc1ccc(F)cc1 (stereo unspecified)	CHOP inh 90.1
CCCC1CCC(c2nc(-c3cccnc3)no2)CC1 (stereo unspecified)	CHOP inh 89
CCOC(=O)c1cn(-c2c(C)n(C)n(-c3ccccc3)c2=O)c2c(F)c(F)c(F)cc2c1=O	none
O=c1c2c3nc4ccccc4nc3n(-c3ccc4c(c3)OCCO4)c2ncn1C1CCCC1	CHOP UPR activ 77 (no result: p97 inhibitor, CHOP inh, HCV NS3 hel inh, PfM18AAP inh)
C=CCN1C(=O)/C(=C2/Sc3ccc(OC)cc3N2C)SC1=NCc1ccccc1	none
O=C(Oc1ccc2cc(Br)ccc2c1)N1CCCCCC1	CHOP inh 85
COc1cc(OC)cc(-c2cc3nc(C)c(CCC(=O)O)c(C)n3n2)c1	CHOP inh 95.0 (no result: CHOP UPR activ, UPR XBP1 act)
CCOC(=O)CC(NC(=O)CCc1c(C)nc2ncnn2c1C)c1ccc(OC(C)C)cc1 (stereo unspecified)	none
Clc1ccccc1C(c1ccccc1)(c1ccccc1)n1ccnc1	CHOP inh 88!
O=C(CSc1cccc(C(F)(F)F)c1)Nc1ccc(Cl)cc1Cl	CHOP inh 83
COc1ccccc1C(=O)Nc1cc(Cl)ccc1O	p97 inhibitor 15
FC(F)(F)c1nc2ccccc2n2c(-c3ccc(Cl)cc3Cl)nnc12	none
COc1ccccc1CN1CC(C(=O)NCc2cc(F)ccc2C)CCC1=O (stereo unspecified)	none (no result: p97 inhibitor, CHOP inh)
Cc1ccccc1NC(=O)c1cc(C(=O)c2cc(Cl)ccc2O)cn(-c2ccccc2C)c1=O	CHOP inh 70
NC(=O)c1cccn1-c1ncc(C(F)(F)F)cc1Cl	none
CC(C)c1ccc(NC(=O)Cn2c(=O)oc3ccccc32)cc1	none (no result: p97 inhibitor, CHOP inh)
COc1ccc(CN(C(=O)c2ccco2)c2ccc(Br)cc2)cc1OC	none
O=C(NNC(=O)c1csc(N2CCOCC2)n1)c1ccc(=O)[nH]c1	none (no result: p97 inhibitor, CHOP inh, HCV NS3 hel inh, PfM18AAP inh)
CCOc1ccc(NC(=O)CSc2ncn[nH]2)cc1	none (no result: p97 inhibitor, CHOP inh)
COC(OC)c1ccc(C#N)c(SCc2ccc(C)cc2)n1	none
CCCCC(=O)NC(c1ccc(C(C)C)cc1)c1ccc2cccnc2c1O (stereo unspecified)	none (no result: p97 inhibitor, CHOP inh)
O=C(c1ccc(CNc2c(NC3CCCCC3)c(=O)c2=O)cc1)N1CCc2ccccc21	CHOP inh 73 (no result: CHOP UPR activ, UPR XBP1 act)
O=C(CCOc1ccccc1)Nc1nnc(-c2ccc3c(c2)OCCO3)o1	none
Cc1nc2ccccn2c1C(=O)/C=C/c1cccc([N+](=O)[O-])c1	CHOP UPR activ 116
CCOC(=O)c1cnn(-c2ccc([N+](=O)[O-])cc2)c1N	none
